# Bioassay records as filed in PubChem BioAssay.
# aSyn 5UTR inh: MLPCN primary screen, SNCA 5' untranslated region; AID 1813; alpha-synuclein 5'UTR reporter, inhibitor activity; 0.82% of 300,000 active; inhibition, % (tested at 7.5 µM); in the data active = inhibition above about 60%;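 also: H4 neuroglioblastoma cells stably carrying SNCA 5'UTR luciferase fusion; 0% = DMSO wells and 100% = positive control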
# VIM-2 inhibitor: inhibitors of Pseudomonas aeruginosa VIM-2 metallo-beta-lactamase. purified VIM-2, nitrocefin hydrolysis, epi-absorbance fluorescence. AID 1527. inhibition, % at 5.6 µM. 0.89% of 290,000 active;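 active = inhibition above the mean of all tested compounds plus 3 SD, cutoff set per screening run, cut at about 7.5% in these data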;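 also: red hydrolysis product quenches plate fluorescence so inhibitors raise well fluorescence; 0% = enzyme with DMSO and 100% = DMSO without enzyme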
# IMP-1 inh: blocks Pseudomonas aeruginosa IMP-1 metallo-beta-lactamase. 0.45% of 290,000 active. inhibition, % at 5.6 µM. purified IMP-1, nitrocefin hydrolysis, epi-absorbance fluorescence. AID 1556;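 active = inhibition above the mean plus 3 SD of all compounds in the same screening run, cut at about 4.5% in these data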;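 also: 0% = IMP-1 with DMSO and 100% = DMSO wells lacking enzyme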
#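 System: Purified IMP-1 | Read-out basis: Percent enzyme inhibition | Controls: IMP-1 with DMSO as 0%, enzyme-free DMSO as 100% | Replicates: One well per compound | Doses: 5.6 µM nominal single concentration | Detection: Epi-absorbance fluorescence, 480 nm excitation, 530 nm emission | Incubation: 25 °C, 15 min preincubation, 25 min reaction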
# Mdm2-MdmX inh: disrupts the human Mdm2-MdmX interaction; O15151+Q00987; SaOS-2 split-luciferase Mdm2/MdmX complementation, luminescence; inhibition, % at 8 µM; 3% of 330,000 active; AID 485346;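 active = inhibition of at least 50% at 8 µM in the primary screen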
# 697 NFkB inh: lowers PMA/ionomycin-induced NF-kB signal in 697 B cells; inhibition, % at 4 µM; 0.33% of 330,000 active; 697 B-cell NF-kB luciferase reporter, 16 h; AID 435022; in the data active = inhibition above about 35%
# Jurkat NFkB inh: inhibitors of the PMA/ionomycin-induced NF-kB reporter in Jurkat cells | PMA/ionomycin-induced NF-kB luciferase reporter, luminescence | inhibition, % at 4 µM | 0.53% of 330,000 active | AID 435003; in the data active = inhibition above about 50%
# Mdm2 MdmX conf: human Mdm2/MdmX binding inhibition, confirmed; shares compounds with Mdm2-MdmX inh; luminescent assay; inhibition, % at 8 µM; 55% of 10,000 active; AID 489028; in the data active = inhibition above about 40%
# Full FLuc ctr: counter-screen for Mdm2/MdmX inhibitors: full-length luciferase | inhibition, % at 8 µM | AID 504607 | shares compounds with Mdm2-MdmX inh | SaOS-2 full-length luciferase counterscreen, luminescence | 77% of 6,200 active;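 active = mean inhibition at 8 µM reaching about 37%, which flags the compound as non-specific, limit read from the data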;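 also: p53-null SaOS-2 cells with luciferase driven by a doxycycline-inducible promoter; compound on cells about two nights before reading with doxycycline added after day one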
# * hit, by the source's call; i = inactive; . = not tested or not shown. Compounds with a hit are over-represented: about 4.7% of the library has one in this group of screens.
SMILES,aSyn 5UTR inh,VIM-2 inhibitor,IMP-1 inh,Mdm2-MdmX inh,697 NFkB inh,Jurkat NFkB inh,Mdm2 MdmX conf,others
COC(=O)c1cn(C(=O)/C=C/c2ccc(OC)c(OC)c2)c2ccccc12,-78,-1,-1,92*,-14,40,66*,Full FLuc ctr=39*
COc1ccccc1CNC(=O)CN1C(=O)c2ccc([N+](=O)[O-])cc2C1=O,5,-3,-1,17,-22,-37,.,
Cc1ccc(NC(=O)NC2CC(=O)N(c3ccc4c(c3)OCCO4)C2)c(C)c1 (configuration not stated),11,.,.,25,2,17,.,
CCOCc1c(C(=O)Nc2ccccc2N2CCN(C)CC2)oc2ccccc12,.,.,.,25,-13,1,.,
CN1CCN(S(=O)(=O)NC[C@H]2O[C@@H](n3cnc4c(N)ncnc43)[C@H](O)[C@@H]2O)CC1,.,.,.,4,-9,.,.,
O=C(NC1CCCCC1)c1cccc2c1C(=O)c1ccc(-c3ccc(OC(F)(F)F)cc3)cc1S2(=O)=O,.,.,.,71*,18,-36,29,Full FLuc ctr=79*
O=C(Nc1ccc(N2CCN(C(=O)c3cccs3)CC2)cc1)c1cccc(F)c1,-7,-4,-2,15,-23,30,.,
O=C(Nc1ccc2c(c1)CCC2)c1cnn2c1NC(c1ccco1)CC2C(F)(F)F (configuration not stated),.,-3,-6,88*,-79,-80,54*,Full FLuc ctr=79*
O=S(=O)(CCSc1nc2ccccc2o1)c1nc2ccccc2s1,-28,-1,1,83*,-81,3,72*,Full FLuc ctr=36
COc1ccccc1-c1sc2ccccc2c1-c1ccc(OCCN2CCCCC2)cc1,.,.,.,67*,5,.,44*,Full FLuc ctr=55*
CC(C)(C)N(Cc1cc2ccccc2[nH]c1=O)C(=O)C1CCCCC1,-7,-2,0,62*,24,-9,64*,Full FLuc ctr=89*
Cc1cc(NC(=O)CSc2nc3cc(Cl)ccc3c(=O)n2CC(C)C)no1,10,1,0,1,15,-36,.,
COC(=O)c1ccc(C2C(C#N)=C(N)Oc3cc(N)ccc32)cc1 (configuration not stated),-4,-2,-1,16,8,12,.,
CC1CCc2nc(NC(=O)c3ccc(S(=O)(=O)N4CCCc5ccccc54)cc3)sc2C1 (configuration not stated),12,-1,-1,58*,-24,2,12,
Cn1c(=O)[nH]c(NCCc2ccc(O)cc2)c([N+](=O)[O-])c1=O,10,.,.,-27,-20,-5,.,
COc1ccc(C(=O)N(C)CCCC2CCCC2)cc1OC1CCN(C(C)=O)CC1,-9,-3,-1,2,-26,9,.,
COc1ccc(C)c2sc(N(CCCN(C)C)C(=O)c3ccc4c(c3)OCCO4)nc12,-97,.,.,40,-26,7,.,
O=C(CN(c1cccc(C(F)(F)F)c1)S(=O)(=O)c1ccc(Cl)c([N+](=O)[O-])c1)NCc1ccccc1Cl,-1,0,-1,73*,16,-14,32,Full FLuc ctr=103*
CC(=O)N(/N=C1\Sc2ccccc2C1=O)c1ccc(C)cc1C,48,-1,-1,65*,-207,2,76*,Full FLuc ctr=107*
CN1CCCC(n2nc(Cc3ccc(Cl)cc3)c3ccccc3c2=O)CC1 (configuration not stated),-25,.,.,39,-13,13,.,
CC(C)c1ccc(N2C(=O)CC(Sc3nc4ccccc4o3)C2=O)cc1 (configuration not stated),-16,-4,-2,100*,1,-5,29,
CCOC(=O)c1ccc(NC(=O)c2ccccc2)cc1,-252,-1,-2,-65,-81,-58,.,
CCN1CCCC1CNC(=O)C1CCN(Cc2nc(-c3cccc(Br)c3)oc2C)CC1 (configuration not stated),14,1,-4,84*,-6,-11,100*,Full FLuc ctr=4
COC(=O)c1c(-c2ccsc2)sc2ccc(-c3cc(OC)c(OC)c(OC)c3)cc12,.,.,.,64*,1,8,33,
Oc1ccccc1C1CC(c2cccs2)=NC(c2ccc(Cl)cc2)N1 (configuration not stated),-94,-6,-4,85*,-31,-5,86*,Full FLuc ctr=28
SMILES,aSyn 5UTR inh,VIM-2 inhibitor,IMP-1 inh,Mdm2-MdmX inh,697 NFkB inh,Jurkat NFkB inh,Mdm2 MdmX conf,others
COc1cccc2sc(N(CCN(C)C)C(=O)/C=C/c3cccs3)nc12,-11,-3,-2,56*,8,15,27,
O=C(c1ccc(F)cc1)N1CCC(C(=O)N2CCN(S(=O)(=O)c3cccc([N+](=O)[O-])c3)CC2)CC1,6,.,.,7,-7,4,.,
COc1ccc(C(=O)NNC(=O)c2cc3ccccc3cc2O)cc1,7,.,.,50*,-21,1,39,
CCN(C[C@H]1N[C@@](Cc2ccccc2)(C(=O)OC)[C@H]2C(=O)N(Cc3ccccc3)C(=O)[C@@H]12)C(=O)Nc1ccc(Cl)cc1,.,.,.,66*,-7,-10,48*,Full FLuc ctr=56*
COc1cc(C#Cc2c(-c3cncn3C)n(C)c3ccc(-c4cnc(OC)nc4)cc23)cc(OC)c1,.,.,.,66*,29,-1,39,Full FLuc ctr=63*
COc1cc(NC(=O)COC(=O)c2[nH]c(C)c(C(C)=O)c2C)cc(OC)c1,.,.,.,51*,6,13,24,
O=C(CSc1ccccn1)Nc1nc2ccccc2s1,-63,-4,-3,-31,-36,-3,.,
O=c1nc(-c2ccccc2)nc(-c2ccccc2)[nH]1,-1,-2,-2,5,-3,-22,.,
Cc1ccc(C(=O)N/C(=C\c2ccccc2)C(=O)NCCN2CCOCC2)cc1,-5,-1,-2,18,-6,1,.,
c1ccc(N2CCN(c3ncnc4sc5c(c34)CCC5)CC2)cc1,13,0,-3,67*,-10,2,56*,Full FLuc ctr=39*
CCN(CC)C(=O)[C@H]1C[C@H](CC(=O)NCCCN(C)C)C(=O)N2CCc3c([nH]c4cc(-c5ccco5)ccc34)[C@]12C,.,.,.,34,24,.,.,
CCOc1ccc(N/C(N)=N/c2nc(CSc3nnnn3-c3ccccc3)cc(=O)[nH]2)cc1,12,-1,-3,6,21,12,.,
COc1ccc(N2CCN(Cc3csc(C)c3-c3ccc(C)cc3)CC2)cc1,8,0,-1,-3,-4,-9,.,
